In ChEMBL document CHEMBL1127591, “Novel prodrugs of alkylating agents derived from 2-fluoro- and 3-fluorobenzoic acids for antibody-directed enzyme prodrug therapy” (J Med Chem, 1994):

Assays:
[1] = Chemical half-life in percholate at 37 degree was determined; type: ADME; conditions: perchlorate solution
Procedure, shortened: (§1)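 Sodium perchlorate (0.1 M) at 37 °C. Hydrolysis was followed to effective completion by titrating the released acid with 0.01 M NaOH under N2 on an automatic titrator held at pH 7.4. Each compound was run at least twice, and t1/2 is the mean of all determinations.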

[2] = system: LS174T; assay: Compound was evaluated for its cytotoxicity without carboxypeptidase G2 in the colorectal cell line LS174T for 1 hour; type: functional, cell-based; conditions: Homo sapiens
Procedure, shortened: (§2)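 LS174T cells (2.5 × 10³/well) in DMEM + 10% FCS, 5% CO2, 37 °C. Exposed once for 1 h to six concentrations (1–800 μM), with or without CPG2 (6 units/mL final). Compounds and enzyme were freshly prepared. Cells washed three times, regrown 6 days, then fixed and stained. Viable-cell protein read by sulforhodamine B against untreated controls. Octuplicate wells.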

[3] = Kinetics of potential prodrugs as substrates for carboxypeptidase G2 was determined and reported as Michaelis-Menten constant; type: ADME
Procedure, shortened: (§3)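 CPG2 cleavage of the benzoylglutamate amide bond in 100 mM Tris/HCl pH 7.3 with 260 μM ZnCl2 at 37 °C in a thermostated spectrophotometer. Absorbance fall was read at the wavelength of maximal prodrug–parent difference, chosen from 240–400 nm scans. Substrate 0.1–100 μM, CPG2 (0.01–1.0 unit) held constant per run. Michaelis–Menten fit. Duplicates.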

[4] = Kinetics of potential prodrugs as substrates for carboxypeptidase G2 was determined and reported as first order constant; type: ADME; procedure, shortened: as §3
[5] = system: LS174T; assay: Compound was evaluated for its cytotoxicity with carboxypeptidase G2 in the colorectal cell line LS174T for 1 hour; type: functional, cell-based; conditions: Homo sapiens; procedure, shortened: as §2
[6] = Kinetics of potential prodrugs as substrates for carboxypeptidase G2 was determined and reported as apparent second order constant; type: ADME; procedure, shortened: as §3
[7] = Chemical half-life in percholate at 37 degree Centigrade; type: ADME; conditions: perchlorate solution; procedure, shortened: as §1

Question: For `CS(=O)(=O)OCCN(CCCl)c1ccc(C(=O)O)cc1`, which half-life [1] is on record?
Answer: Its half-life is 0.967 h.

Question: And the IC50 [2]?
Answer: Its IC50 is 185 µM.

Question: What does the source list for `CS(=O)(=O)OCCN(CCCl)c1ccc(C(=O)N[C@@H](CCC(=O)O)C(=O)O)cc1`?
Answer: Km [3]: 3.4 µM; half-life [1]: 16.4 h; k cat [4]: 583 s⁻¹; IC50 [5]: 200 µM; k cat/Km [6]: 1.71e+08 M⁻¹ s⁻¹

Question: Which Km [3] does the source give for `CS(=O)(=O)OCCN(CCCl)c1ccc(C(=O)N[C@@H](CCC(=O)O)C(=O)O)c(F)c1` here?
Answer: The Km was 11 µM.

Question: And the k cat [4]?
Answer: Its k cat is 213 s⁻¹.

Question: What about the “k cat/Km” value [6] of the same molecule?
Answer: Its value is 1.9e+07 M⁻¹ s⁻¹.

Question: For `O=C(O)CC[C@H](NC(=O)c1ccc(N(CCCl)CCCl)cc1)C(=O)O`, which half-life [1] is on record?
Answer: Its half-life is 19.3 h.

Question: With `CS(=O)(=O)OCCN(CCOS(C)(=O)=O)c1ccc(C(=O)N[C@@H](CCC(=O)O)C(=O)O)cc1` as the molecule, how does the half-life [7] read?
Answer: The half-life was 0.7 h.

Question: With `CS(=O)(=O)OCCN(CCCl)c1ccc(C(=O)N[C@@H](CCC(=O)O)C(=O)O)cc1F` as the molecule, how does the Km [3] read?
Answer: Its Km is 6 µM.

Question: What about the half-life [1] of the same molecule?
Answer: Its half-life is 2.03 h.

Question: What about the k cat [4] of the same molecule?
Answer: Its k cat is 614 s⁻¹.

Question: What about the “k cat/Km” value [6] of the same molecule?
Answer: The value was 1.02e+08 M⁻¹ s⁻¹.

Question: Which results are given for `O=C(O)CC[C@H](NC(=O)c1ccc(N(CCCl)CCCl)cc1F)C(=O)O`?
Answer: Km [3]: 15 µM; k cat [4]: 462 s⁻¹; IC50 [5]: > 800 µM; k cat/Km [6]: 3.1e+07 M⁻¹ s⁻¹; IC50 [2]: > 800 µM

Question: Which half-life [1] does the source give for `CS(=O)(=O)OCCN(CCCl)c1ccc(C(=O)O)c(F)c1` here?
Answer: Its half-life is 3.2 h.

Question: What about the IC50 [2] of the same molecule?
Answer: The IC50 was over 800 µM.

Question: With `CS(=O)(=O)OCCN(CCCl)c1ccc(C(=O)O)cc1F` as the molecule, how does the half-life [1] read?
Answer: Its half-life is 0.04 h.

Question: And the IC50 [2]?
Answer: Its IC50 is 280 µM.

Question: For `CS(=O)(=O)OCCN(CCOS(C)(=O)=O)c1ccc(C(=O)O)cc1F`, which half-life [1] is on record?
Answer: The half-life was 0.0317 h.

Question: What about the IC50 [2] of the same molecule?
Answer: The IC50 was 480 µM.

Question: With `O=C(O)CC[C@H](NC(=O)c1ccc(N(CCCl)CCCl)c(F)c1)C(=O)O` as the molecule, how does the Km [3] read?
Answer: The Km was 10 µM.

Question: What about the half-life [1] of the same molecule?
Answer: Its half-life is 2.45 h.

Question: And the k cat [4]?
Answer: Its k cat is 1028 s⁻¹.

Question: What about the IC50 [5] of the same molecule?
Answer: The IC50 was 390 µM.

Question: And the “k cat/Km” value [6]?
Answer: The value was 1.03e+08 M⁻¹ s⁻¹.

Question: What about the IC50 [2] of the same molecule?
Answer: The IC50 was over 800 µM.

Question: What does the source list for `CS(=O)(=O)OCCN(CCOS(C)(=O)=O)c1ccc(C(=O)N[C@@H](CCC(=O)O)C(=O)O)cc1F`?
Answer: Km [3]: 17 µM; half-life [1]: 0.15 h; k cat [4]: 565 s⁻¹; k cat/Km [6]: 3.3e+07 M⁻¹ s⁻¹
